Assay results as given in ChEMBL document CHEMBL4330127, “Discovery of Novel Pyruvate Dehydrogenase Kinase 4 Inhibitors for Potential Oral Treatment of Metabolic Diseases” (J Med Chem, 2019).

Columns and labels:
[1] = target: T1, [Pyruvate dehydrogenase (acetyl-transferring)] kinase isozyme 4, mitochondrial (Homo sapiens, UniProt Q16654); experiment: Inhibition of PDK4 (unknown origin) at 10 uM relative to control
Target sequence in this assay (Q16654 whole entry, looked up): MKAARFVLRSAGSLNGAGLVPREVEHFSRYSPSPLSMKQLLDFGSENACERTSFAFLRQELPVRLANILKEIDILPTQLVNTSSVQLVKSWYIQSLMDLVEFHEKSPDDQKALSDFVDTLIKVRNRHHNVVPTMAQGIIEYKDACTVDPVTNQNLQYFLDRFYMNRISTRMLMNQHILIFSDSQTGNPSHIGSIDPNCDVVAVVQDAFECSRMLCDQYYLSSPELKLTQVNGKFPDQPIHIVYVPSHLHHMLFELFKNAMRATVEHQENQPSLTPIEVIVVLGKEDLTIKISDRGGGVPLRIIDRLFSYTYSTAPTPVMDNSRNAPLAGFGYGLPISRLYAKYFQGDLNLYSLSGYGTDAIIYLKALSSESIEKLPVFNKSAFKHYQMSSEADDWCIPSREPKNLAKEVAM

[2] = target: T1, [Pyruvate dehydrogenase (acetyl-transferring)] kinase isozyme 4, mitochondrial; experiment: Inhibition of PDK4 in HEK293T cells assessed as reduction in PDHE1alpha phosphorylation at Ser-293 residue by measuring phosphorylated PDHE1alpha level at 10 uM after 24 hrs by Western blot analysis; type: cell-based
Method in brief: (§1)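 HEK293T cells grown in high-glucose DMEM with 10% FBS at 37 °C, 5% CO2. Medium renewed after 24 h, then cells exposed to compound for 24 h and lysed. 20 μg protein per lane Western blotted with antibodies to phospho-PDHE1α Ser232, Ser293 and Ser300 and to total PDHE1α. Band intensity quantified relative to control; triplicate.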
Target sequence in this assay (Q16654 whole entry, looked up): as above

[3] = target: T1, [Pyruvate dehydrogenase (acetyl-transferring)] kinase isozyme 4, mitochondrial; experiment: Inhibition of PDK4 in HEK293T cells assessed as reduction in PDHE1alpha phosphorylation at Ser-300 residue by measuring phosphorylated PDHE1alpha level at 10 uM after 24 hrs by Western blot analysis; type: cell-based
Method in brief: as §1
Target sequence in this assay (Q16654 whole entry, looked up): as above

[4] = target: T1, [Pyruvate dehydrogenase (acetyl-transferring)] kinase isozyme 4, mitochondrial; experiment: Inhibition of PDK4 in HEK293T cells assessed as reduction in PDHE1alpha phosphorylation at Ser-232 residue by measuring phosphorylated PDHE1alpha level at 10 uM after 24 hrs by Western blot analysis; type: cell-based
Method in brief: as §1
Target sequence in this assay (Q16654 whole entry, looked up): as above

[5] = target: T1, [Pyruvate dehydrogenase (acetyl-transferring)] kinase isozyme 4, mitochondrial; experiment: Inhibition of PDK4 (unknown origin)
Target sequence in this assay (Q16654 whole entry): as the sequence (Q16654 whole entry, looked up) above

[6] = Metabolic stability in human liver microsomes assessed as parent compound remaining at 1 uM after 30 mins by LC-MS/MS analysis
[7] = Metabolic stability in rat liver microsomes assessed as parent compound remaining after 30 mins by LC-MS/MS analysis; type: ADME, Microsome; conditions: read-out: Stability

| SMILES | inhibition [1] [%] | other results |
| --- | --- | --- |
| O=C1c2ccccc2C(=O)c2c1cccc2-c1cccnc1 | 25.4 | – |
| O=C1c2ccccc2C(=O)c2ccccc21 | 40.7 | – |
| O=S(=O)(c1ccc(O)cc1O)N1Cc2cc(O)cc(O)c2C1 | 34.1 | fold change (FC) [2]: 0.98; fold change (FC) [3]: 0.93; fold change (FC) [4]: 0.62 |
| O=C1c2ccccc2C(=O)c2c1cccc2C1=CCNCC1 | 35.6 | – |
| O=C1c2ccccc2C(=O)c2c1cccc2-c1cnn(C2CCCCO2)c1 (stereo not given) | 24.3 | – |
| CCOC(=O)C(C)n1cc(-c2cccc3c2C(=O)c2ccccc2C3(O)C(F)(F)F)cn1 (stereo not given) | 36.9 | – |
| CCOC(=O)C(C)n1cc(-c2cccc3c2C(=O)c2ccccc2C3=O)cn1 (stereo not given) | 29.4 | – |
| CC(C(=O)O)n1cc(-c2cccc3c2C(=O)c2ccccc2C3=O)cn1 (stereo not given) | 45.9 | – |
| CC(C(=O)O)n1cc(-c2cccc3c2C(=O)c2ccccc2C3(O)C(F)(F)F)cn1 (stereo not given) | 47.2 | IC50 [5]: 143 nM |
| O=C1c2ccccc2C(O)(C(F)(F)F)c2cccc(C3=CCNCC3)c21 (stereo not given) | 29.7 | – |
| CC(C)(C)OC(=O)N1CCC(n2cc(-c3cccc4c3C(=O)c3ccccc3C4(O)C(F)(F)F)cn2)CC1 (stereo not given) | 32.1 | – |
| O=C1c2ccccc2C(O)(C(F)(F)F)c2cccc(-c3cnn(C4CCNCC4)c3)c21 (stereo not given) | 30.2 | – |
| O=C1c2ccccc2C(=O)c2c1cccc2C1=CCN(C(=O)Nc2ccccc2)CC1 | 32.6 | – |
| CC(C)(C)OC(=O)N1CC=C(c2cccc3c2C(=O)c2ccccc2C3(O)C(F)(F)F)CC1 (stereo not given) | 17.3 | – |
| O=C1c2ccccc2C(=O)c2c1cccc2-c1cn[nH]c1 | 32.9 | – |
| CC(C)(C)OC(=O)N1CCC(n2cc(-c3cccc4c3C(=O)c3ccccc3C4=O)cn2)CC1 | 32.6 | – |
| O=C1CC2(CCCC2)CC(=O)N1CCCCN1CCN(c2ncccn2)CC1 [BUSPIRONE] | – | remaining at 0.5 h, 1 µM [6]: 4%; remaining at 0.5 h [7]: 0.1% |
| O=C(O)c1ccc(-c2cccc3c2C(=O)c2ccccc2C3=O)cc1 | 30.4 | – |
| O=C1c2ccccc2C(=O)c2c(Br)cccc21 | 37.8 | – |
| O=C1c2ccccc2C(=O)c2c1cccc2C1=CCN(C(=O)OCc2ccccc2)CC1 | 41.6 | – |
| CS(=O)(=O)N1CC=C(c2cccc3c2C(=O)c2ccccc2C3=O)CC1 | 29.5 | – |
| O=C1c2ccccc2C(O)(C(F)(F)F)c2cccc(C3=CCN(C(=O)OCc4ccccc4)CC3)c21 (stereo not given) | 34.1 | – |
| O=C1c2ccccc2C(=O)c2c1cccc2-c1ccc(O)cc1 | 35.9 | – |
| CC(C)(C)OC(=O)N1CC=C(c2cccc3c2C(=O)c2ccccc2C3=O)CC1 | 53.4 | IC50 [5]: 600 nM |
